An excerpt weighted towards active compounds, which were near 3% of everything screened.
ABHD5 PLIN5 PPI: inhibitors of human ABHD5-perilipin-5 interaction; Split G. princeps luciferase complementation, luminescence, 4 h; inhibition, % at 4 µM; 0.78% of 360,000 active;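 active = inhibition above the mean inhibition across every tested compound plus 3 SD, cut at about 22% in these data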;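 note: 0% = DMSO only wells and the 100% control is not disclosed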
MC4R antagonist: human MC4R antagonism in cAMP assay | P32245 | inhibition, % at 6.5 µM | MC4R-expressing cells, MTII-stimulated cAMP, LANCE TR-FRET | 0.48% of 360,000 active;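 active = inhibition above its plate's cutoff, the mean of tested wells on that plate plus 3 SD, cut at about 29% in these data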;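 note: 0% = Melanotan II alone and 100% = Melanotan II plus saturating MCL0020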
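Assay system: human MC4R-expressing U2OS cells; reagent: Melanotan II stimulation of cells; dosing: 6.5 µM single dose; timing: compound 30 min, challenge 1 h, detection 1 h; signal: TR-FRET cAMP assay; replicates: one well per compound, no replicates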
B2AR ag: human beta-2 adrenergic receptor agonism by FAP. response, % (test concentration not listed). P07550. 0.43% of 340,000 active. Am2.2-beta2AR cells, FAP receptor internalization, flow cytometry;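 active = response above a set limit, near 3 SD of response in nonfluorescent compounds, cut at about 42% in these data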
MC4R barr agon: agonists of human melanocortin 4 receptor (MC4R) beta-arrestin | P32245 | U2OS MC4R beta-arrestin complementation, luminescence; percent of melanotan II response, DMSO zero | activation, % at 8.9 µM | 0.98% of 360,000 active;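 active = activation above a per-plate cutoff, the mean activation of sample wells on that plate plus 3 SD, cut at about 8% in these data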
PfGluPho inh: PfG6PD (Plasmodium falciparum) enzyme inhibition; inhibition, % at 20 µM; PfGluPho enzyme, NADPH resazurin-diaphorase fluorescence; 0.78% of 350,000 active;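 active = inhibition reaching at least a set limit at 20 µM in the primary screen, cut at about 59% in these data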;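 note: 0% = DMSO wells with substrate and 100% = DMSO wells lacking glucose-6-phosphate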
ABHD5-PLIN5 conf: confirmation of human ABHD5-PLIN5 interaction inhibitors; shares compounds with ABHD5 PLIN5 PPI; biochemical ABHD5-PLIN5 interaction, luminescence; inhibition, % at 4 µM; 67% of 2,200 active; AID 651612; in the data active = inhibition above about 23%;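 note: 0% = DMSO vehicle wells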
HNF4 counter: active in HNF4 split-luciferase counter-screen for ABHD5-PLIN5 inhibitors; shares compounds with ABHD5 PLIN5 PPI; HNF4 dimerization, luminescence, biochemical; inhibition, % at 4 µM; 77% of 2,200 active;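 active = mean inhibition across replicate wells exceeding the computed hit threshold, cut at about 13% in these data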;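 note: light from luciferase halves that rejoin when HNF4 fusion proteins dimerize; 0% = DMSO only wells and the 100% control is not given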
Target sequence (P41235 whole entry, looked up, the tested form may be a part): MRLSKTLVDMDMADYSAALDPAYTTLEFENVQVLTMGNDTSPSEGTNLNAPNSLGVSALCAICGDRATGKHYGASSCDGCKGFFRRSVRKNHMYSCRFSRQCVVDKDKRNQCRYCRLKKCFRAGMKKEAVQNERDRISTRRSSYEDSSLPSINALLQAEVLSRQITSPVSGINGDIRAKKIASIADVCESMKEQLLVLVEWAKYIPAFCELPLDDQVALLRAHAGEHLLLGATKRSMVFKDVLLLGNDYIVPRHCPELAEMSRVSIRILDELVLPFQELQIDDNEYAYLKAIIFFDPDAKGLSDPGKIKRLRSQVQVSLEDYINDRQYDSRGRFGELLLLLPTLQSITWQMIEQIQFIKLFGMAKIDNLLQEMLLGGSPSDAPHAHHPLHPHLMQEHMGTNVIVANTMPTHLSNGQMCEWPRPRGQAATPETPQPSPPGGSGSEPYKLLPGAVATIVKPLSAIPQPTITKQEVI
Numbers without * were called inactive.

`C=CCNC(=O)/C(C#N)=C/c1c(C)nn(-c2ccc(Cl)cc2)c1Cl` gave ABHD5 PLIN5 PPI 34*, MC4R antagonist 16, B2AR ag 5, MC4R barr agon 8, PfGluPho inh -2, ABHD5-PLIN5 conf 41* and HNF4 counter 45*.
CCn1ncc(/C=N/NC(=O)c2cc(Cl)ccc2OC)c1C was read as ABHD5 PLIN5 PPI -1, MC4R antagonist 2, B2AR ag -11, MC4R barr agon -1 and PfGluPho inh -4.
Screening Oc1[nH]c2ccccc2c1N=Nc1cccc(Cl)c1 returned ABHD5 PLIN5 PPI 5, MC4R antagonist -4, B2AR ag 8, MC4R barr agon 0 and PfGluPho inh 15.
`COc1ccccc1CNC(=O)[C@H](C)NC(=O)C1CCN(C(=O)[C@@H](N)C(C)C)CC1` gave ABHD5 PLIN5 PPI 0, MC4R antagonist 1, B2AR ag -1, MC4R barr agon -1 and PfGluPho inh -14.
For CCN(CC)C(=O)C1=C(C)N(Cc2ccc(F)cc2)C(=O)C(CC(=O)NCc2ccco2)C1 (configuration not stated) the results were ABHD5 PLIN5 PPI 0, MC4R antagonist 6, MC4R barr agon 1 and PfGluPho inh 8.
COC(=O)c1c(NC(=S)NN2CCN(C)CC2)sc2c1CCC(C)C2 (configuration not stated) was read as ABHD5 PLIN5 PPI 25*, MC4R antagonist 5, B2AR ag 29, MC4R barr agon 0, PfGluPho inh 15, ABHD5-PLIN5 conf 6 and HNF4 counter 4.
Screening O=C1C=CC(n2cc(F)c(=O)[nH]c2=O)O1 (configuration not stated) returned ABHD5 PLIN5 PPI 31*, MC4R antagonist 2, MC4R barr agon 2, PfGluPho inh 1, ABHD5-PLIN5 conf 42* and HNF4 counter 33*.
Screening CCN(CC)CCN(CC(=O)Nc1c(C)cc(C)cc1C)C(=O)c1ccccc1 returned ABHD5 PLIN5 PPI 24*, MC4R antagonist 3, B2AR ag 3, MC4R barr agon 0, PfGluPho inh -27, ABHD5-PLIN5 conf 33* and HNF4 counter -6.
`CS(=O)(=O)c1ccc(Cl)c(NC(=O)c2cccc(-n3cnnn3)c2)c1` gave ABHD5 PLIN5 PPI -9, MC4R antagonist -3, B2AR ag -12, MC4R barr agon -2 and PfGluPho inh 30.
COc1ccccc1NS(=O)(=O)c1cc(NC(=O)Nc2ccccc2)ccc1N1CCCCC1 was read as ABHD5 PLIN5 PPI -7, MC4R antagonist -4, B2AR ag 0, MC4R barr agon 1 and PfGluPho inh 11.
Screening COc1ccc(C(=O)Cn2nc(CNc3ccc(Br)cc3)[n+]3c2CCCCC3)cc1 returned ABHD5 PLIN5 PPI 37*, MC4R antagonist 7, B2AR ag -5, MC4R barr agon -3, PfGluPho inh 0, ABHD5-PLIN5 conf 23* and HNF4 counter 14*.
Screening CCOc1cccc2sc(N(CCCN(C)C)C(=O)c3ccc(S(=O)(=O)N(C)c4ccccc4)cc3)nc12 returned ABHD5 PLIN5 PPI 27*, MC4R antagonist 6, B2AR ag 19, MC4R barr agon 4, PfGluPho inh 4, ABHD5-PLIN5 conf 19 and HNF4 counter 12.
`CCCCC1CC2=C(C(=O)OC(C)(C)O2)C(c2ccc3ccccc3c2)O1` (configuration not stated) gave ABHD5 PLIN5 PPI -14.
O=C(NCc1ccccc1)C(c1ccc(-c2ccccc2)cc1)n1c(=O)c(-c2ccco2)nc2ccccc21 (configuration not stated) was read as ABHD5 PLIN5 PPI 87*, ABHD5-PLIN5 conf 75* and HNF4 counter 14*.
`COc1ccc(CCNC(=O)CCCCCNc2nc(=S)[nH]c3ccccc23)cc1OC` gave ABHD5 PLIN5 PPI -9, MC4R antagonist 8, B2AR ag -12, MC4R barr agon -1 and PfGluPho inh 15.
`Fc1ccccc1C1CC(c2ccco2)=Nc2ccccc2S1` (configuration not stated) gave ABHD5 PLIN5 PPI 43*, MC4R antagonist -3, B2AR ag -6, MC4R barr agon -2, PfGluPho inh 58, ABHD5-PLIN5 conf 2 and HNF4 counter 91*.
`O=C(NCC1CCCO1)c1ccc(N2C(=O)C3CCCCC3C2=O)cc1` (configuration not stated) gave ABHD5 PLIN5 PPI 2, MC4R antagonist 27, B2AR ag 10, MC4R barr agon -1 and PfGluPho inh -15.
Screening COc1ccc([C@H]2C[C@@H](O)[C@H](n3cc(COC(=O)c4ccccc4)nn3)CN2CC2CCCCC2)cc1 returned ABHD5 PLIN5 PPI -13, MC4R antagonist 4, MC4R barr agon 1 and PfGluPho inh 38.
`O=C(COc1ccccc1)N/N=C/c1ccc([N+](=O)[O-])o1` gave ABHD5 PLIN5 PPI 5, MC4R antagonist 0, B2AR ag 3, MC4R barr agon 0 and PfGluPho inh 14.
For CC1=NN(c2ccccc2)C(=O)/C1=C\C=C1/N(C)c2ccccc2C1(C)C the results were ABHD5 PLIN5 PPI 26*, MC4R antagonist 8, B2AR ag 12, MC4R barr agon -5, PfGluPho inh 31, ABHD5-PLIN5 conf 21 and HNF4 counter 23*.
`CCC1C/C(=C\c2cccnc2)C(=O)/C(=C/c2cccnc2)C1` (configuration not stated) gave ABHD5 PLIN5 PPI 91*, MC4R antagonist 11, B2AR ag 12, MC4R barr agon -2, PfGluPho inh 15, ABHD5-PLIN5 conf 102* and HNF4 counter 100*.
`CSc1ccc(Cl)c(C(=O)OCC(=O)NCc2ccco2)c1` gave ABHD5 PLIN5 PPI 34*, MC4R antagonist -2, B2AR ag -3, MC4R barr agon 0, PfGluPho inh 15, ABHD5-PLIN5 conf 17 and HNF4 counter 18*.
`CCN(CC)Cc1c(O)ccc2c1O/C(=C\C=C\c1ccccc1)C2=O` gave ABHD5 PLIN5 PPI 42*, MC4R antagonist -6, B2AR ag 28, MC4R barr agon -2, PfGluPho inh 23, ABHD5-PLIN5 conf 20 and HNF4 counter 20*.
For COc1ccc(C(CCN2CCOCC2)c2c(OC)cc(OC)c3c(-c4ccccc4)cc(=O)oc23)cc1 (configuration not stated) the results were ABHD5 PLIN5 PPI 25*, MC4R antagonist 8, B2AR ag 8, MC4R barr agon 1, PfGluPho inh 0, ABHD5-PLIN5 conf 11 and HNF4 counter 8.
For C#CCN(C[C@@H]1[C@@H](OC(=O)NCc2ccc(OC)c(OC)c2)[C@@H](OC(=O)NCc2ccc(OC)c(OC)c2)Cn2c(=O)ccc(=O)n21)S(=O)(=O)c1ccc(C)cc1 the results were ABHD5 PLIN5 PPI 46*, MC4R antagonist 4, MC4R barr agon -1, PfGluPho inh 2, ABHD5-PLIN5 conf 62* and HNF4 counter 21*.
